Data on eight compounds can be found in ChEMBL document CHEMBL1134480, “Antiplasmodial activity and cytotoxicity of bis-, tris-, and tetraquinolines with linear or cyclic amino linkers” (J Med Chem, 2001).

Each structure is given as a SMILES string.

A short description of data set [1]: In vitro cytotoxic activity against mouse peritoneal macrophages at a concentration 8 uM; Toxic. The class given is toxicity.
Data set [2] relates to MRC5. The data set is described as follows: Cytotoxicity against MRC-5 cells at concentration 0.5 uM. The class given is functional. The following applies: Homo sapiens. Put shortly: (§1)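 MRC-5 human embryonic lung diploid cells were seeded at 5000 per well. After 24 h the cells were washed and exposed to 2-fold drug dilutions in RPMI + 5% FCS, with final DMSO below 0.5%. Incubation was 7 days at 37 °C in 5% CO2. Viability was read by MTT absorbance at 540 nm.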

In data set [3] the test system is MRC5. The data set can be described thus: Cytotoxicity against MRC-5 cells at concentration 8 uM. The settings on record: Homo sapiens. The class given is functional. Put shortly:
as §1

In data set [4] the test system is Plasmodium falciparum. The data set is described as follows: In vitro growth inhibition of Plasmodium falciparum FcB1R. In kind it is functional, organism-based. Put shortly:
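Asynchronous P. falciparum cultures were grown in human erythrocytes at 0.5% parasitemia and 1% hematocrit. They were exposed to serial drug dilutions, with DMSO ≤0.1%, for 24 h at 37 °C before adding 0.5 µCi [3H]hypoxanthine per well. Inhibition was measured as incorporated radioactivity versus drug-free controls on the same plate. IC50 came from concentration–response curves, reported as mean ± SD of three independent experiments; FcB1R used several experiments.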

A short description of data set [5]: In vitro cytotoxic activity against mouse peritoneal macrophages at a concentration 32 uM; Toxic. In kind it is toxicity.
Data set [6] deals with MRC5. The data set can be described thus: Cytotoxicity against MRC-5 cells at concentration 32 uM. In kind it is functional. The following applies: Homo sapiens. Put shortly: as §1
Data set [7] concerns MRC5. The data set is described as follows: Cytotoxicity against MRC-5 cells at concentration 1 uM. The class given is functional. The settings on record: Homo sapiens. Put shortly:
as §1

Data set [8] is described as follows: In vitro cytotoxic activity against mouse peritoneal macrophages at a concentration 2 uM; Toxic. The class given is toxicity.
The test system of data set [9] is Plasmodium falciparum. The data set is described as follows: (§2) In vitro growth inhibition of Plasmodium falciparum W2. The class given is functional, organism-based. Put shortly: (§3)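 Asynchronous P. falciparum cultures in human erythrocytes (0.5% parasitemia, 1% final hematocrit) exposed to serially diluted drug for 24 h at 37 °C, then pulsed with 0.5 µCi [³H]hypoxanthine per well. Inhibition from incorporated radioactivity versus drug-free control on the same plate; IC50 from concentration-response curve; mean ± SD of three independent experiments. DMSO ≤0.1% final.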

The test system of data set [10] is Plasmodium falciparum. The data set is described as follows: (§4) In vitro growth inhibition of Plasmodium falciparum F32. In kind it is functional, organism-based. Put shortly:
as §3

For data set [11], the system named is Plasmodium falciparum. The data set can be described thus: (§5) In vitro growth inhibition of Plasmodium falciparum D6. In kind it is functional, organism-based. Put shortly: as §3
The species named for data set [12] is Mus musculus. The data set can be described thus: In vitro cytotoxic activity against mouse peritoneal macrophages at a concentration 2 uM; Non-toxic. In kind it is functional.
Data set [13] deals with Plasmodium falciparum. Described as §4. The class given is functional, organism-based. The source holds these as a separate data set.
Data set [14] is filed under the species Mus musculus. The data set is described as follows: In vitro cytotoxic activity against mouse peritoneal macrophages at a concentration 8 uM; Non-toxic. The class given is functional.
The subject of data set [15] is Plasmodium falciparum. The data set is described as §2. The class given is functional, organism-based. This is another data set of the same source.
A short description of data set [16]: In vitro cytotoxicity against mouse peritoneal macrophages at concentration 32 uM; Toxic. The class given is toxicity.
Data set [17] is described as follows: In vitro cytotoxicity against mouse peritoneal macrophages at concentration 8 uM; Toxic. In kind it is toxicity.
Data set [18] in a line: In vitro cytotoxic activity against mouse peritoneal macrophages at concentration 32 uM; Toxic. In kind it is toxicity.
A short description of data set [19]: Inhibition of haem polymerization. Put shortly:
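Insoluble FcB1R trophozoite material (~4 × 10^7 parasites) was mixed with 0.3 mM bovine haematin in 60 mM sodium acetate, pH 5, plus drug at varied concentrations and 1% DMSO, then incubated 4 h at 37 °C. The washed pellet was treated with SDS, and polymerized haem was dissolved in NaOH and read at 404 nm. Values were corrected for endogenous haemozoin to give IC50. Data are the mean of two independent experiments, each run in duplicate.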

Data set [20] concerns Plasmodium falciparum. The data set is described as §5. In kind it is functional, organism-based. The source holds these as a separate data set.

A word on the IC50: it is the point on the concentration scale where inhibition reaches its midpoint. Read a low IC50 as greater potency in that assay. For the compound `O=C(CCCCCCCCCCCN1CCCCC1)N1CCN(c2ccnc3cc(Cl)ccc23)CCN(c2ccnc3cc(Cl)ccc23)CC1`, the Cytotoxicity result in data set [1], in data set [5] and in data set [8] was “Toxic” throughout. Further, in the data set with MRC5 [2], the cytotoxicity at 0.5 µM amounted to 0%. In addition, the cytotoxicity at 8 µM in the data set with MRC5 [3] worked out at 92%. The 50% inhibitory concentration (IC50) in the data set on Plasmodium falciparum [4] stood at 0.109 µM. The compound further came in with a cytotoxicity at 32 µM in the data set on MRC5 [6] of 89%. The compound further registered a cytotoxicity at 1 µM in the data set on MRC5 [7] of 11%.
In the case of `O=C(CCN1CCCCC1)N1CCN(c2ccnc3cc(Cl)ccc23)CCN(c2ccnc3cc(Cl)ccc23)CC1`, the 50% inhibitory concentration (IC50) in the data set with Plasmodium falciparum [9] stood at 0.0502 µM; in the data set with Plasmodium falciparum [10] it was 0.0161 µM; with Plasmodium falciparum [4], 0.0386 µM; with Plasmodium falciparum [11], 0.0189 µM. Further, the figures for the Cytotoxicity result (in data set [1]; in data set [5]; in the data set listed under Mus musculus [12]) were “Toxic”, “Toxic” and “Not toxic”, respectively. This compound also had a cytotoxicity at 0.5 µM with MRC5 [2] of 0%. The compound also showed a cytotoxicity at 8 µM in the data set with MRC5 [3] of 87%. Besides, the cytotoxicity at 32 µM in the data set with MRC5 [6] is 91%. Also, in the data set with MRC5 [7], the cytotoxicity at 1 µM is 0%.
On to `O=C(CCCC(=O)N1CCN(c2ccnc3cc(Cl)ccc23)CCN(c2ccnc3cc(Cl)ccc23)CC1)N1CCN(c2ccnc3cc(Cl)ccc23)CCN(c2ccnc3cc(Cl)ccc23)CC1`, for which the half-maximal inhibitory concentration (IC50) in the data set with Plasmodium falciparum [13] came out at 0.0179 µM; in the data set with Plasmodium falciparum [4], 0.0183 µM; with Plasmodium falciparum [15] it was 0.0292 µM; in the data set on Plasmodium falciparum [11], 0.0185 µM. For the same compound, the Cytotoxicity result in the data set filed under Mus musculus [14] and in the data set listed under Mus musculus [12] was “Not toxic” throughout. Also, in the data set with MRC5 [2], the cytotoxicity at 0.5 µM stood at 0%. Besides, the cytotoxicity at 8 µM with MRC5 [3] worked out at 0%. The same compound showed a cytotoxicity at 32 µM with MRC5 [6] of 0%. The compound further had a cytotoxicity at 1 µM in the data set with MRC5 [7] of 0%.
As to `Clc1ccc2c(NCCCCNCCCNc3ccnc4cc(Cl)ccc34)ccnc2c1`, the Cytotoxicity entry in [16] was “Toxic”; in data set [17] it was “Toxic”; in the data set filed under Mus musculus [12], “Not toxic”. The same compound yielded a cytotoxicity at 0.5 µM with MRC5 [2] of 0%. The same compound yielded a cytotoxicity at 8 µM with MRC5 [3] of 100%. Moreover, the IC50 in the data set on Plasmodium falciparum [4] stood at 0.057 µM. Further, the cytotoxicity at 32 µM in the data set on MRC5 [6] turned out to be 100%. The compound further had a cytotoxicity at 1 µM in the data set on MRC5 [7] of 0%.
Take `O=C(CCCCCCCN1CCCCC1)N1CCN(c2ccnc3cc(Cl)ccc23)CCN(c2ccnc3cc(Cl)ccc23)CC1`: the Cytotoxicity result in data set [1], in data set [5] and in data set [8] was “Toxic” throughout. In the data set with MRC5 [2], this compound gave a cytotoxicity at 0.5 µM of 0%. Also, the cytotoxicity at 8 µM with MRC5 [3] is 91%. In the data set on Plasmodium falciparum [4], half-maximal inhibition (IC50) was put at 0.0811 µM. Further, the cytotoxicity at 32 µM in the data set on MRC5 [6] came to 91%. In addition, in the data set on MRC5 [7], the cytotoxicity at 1 µM turned out to be 0%.
With `Clc1ccc2c(N3CCCNCCN(c4ccnc5cc(Cl)ccc45)CCCNCC3)ccnc2c1`, the Cytotoxicity entry in the data set listed under Mus musculus [14] is “Not toxic”; in [18], “Toxic”; in the data set listed under Mus musculus [12] it was “Not toxic”. Moreover, in the data set on MRC5 [2], the cytotoxicity at 0.5 µM turned out to be 0%. The same compound displayed a cytotoxicity at 8 µM in the data set with MRC5 [3] of 0%. Besides, the IC50 in the data set on Plasmodium falciparum [4] was more than 1 µM. In the data set with MRC5 [6], this compound yielded a cytotoxicity at 32 µM of 98%. In addition, in the data set with MRC5 [7], the cytotoxicity at 1 µM was 0%.
Take `Clc1ccc2c(N3CCNCCN(c4ccnc5cc(Cl)ccc45)CC3)ccnc2c1`: the IC50 in the data set with Plasmodium falciparum [13] was determined as 0.0646 µM; in the data set on Plasmodium falciparum [15] it was 0.17 µM; in [19], 170 µM; with Plasmodium falciparum [11], 0.0745 µM. Moreover, the Cytotoxicity result in the data set listed under Mus musculus [14] and in the data set listed under Mus musculus [12] was “Not toxic” throughout. In the data set on MRC5 [2], the cytotoxicity at 0.5 µM came to 0%. The cytotoxicity at 8 µM in the data set on MRC5 [3] was 0%. Further, in the data set on MRC5 [6], the cytotoxicity at 32 µM came out at 0%. Also, the cytotoxicity at 1 µM in the data set on MRC5 [7] worked out at 0%.
`O=C(CCCCCCCC(=O)N1CCN(c2ccnc3cc(Cl)ccc23)CCN(c2ccnc3cc(Cl)ccc23)CC1)N1CCN(c2ccnc3cc(Cl)ccc23)CCN(c2ccnc3cc(Cl)ccc23)CC1`: the IC50 with Plasmodium falciparum [13] stood at 0.0463 µM; in the data set on Plasmodium falciparum [4], 0.0226 µM; in the data set on Plasmodium falciparum [15], 0.0672 µM; in the data set on Plasmodium falciparum [20] it was 0.0417 µM. In addition, the Cytotoxicity result in the data set filed under Mus musculus [14] is “Not toxic”; in data set [5] it was “Toxic”; in the data set filed under Mus musculus [12], “Not toxic”. In the data set on MRC5 [2], this compound registered a cytotoxicity at 0.5 µM of 0%. The same compound registered a cytotoxicity at 8 µM in the data set on MRC5 [3] of 0%. This compound also gave a cytotoxicity at 32 µM with MRC5 [6] of 0%. In the data set on MRC5 [7], this compound returned a cytotoxicity at 1 µM of 0%.
